Assay results pooled from the literature.
Protocols differ between the studies behind these lines.
Target: Serine/threonine-protein kinase 33 (STK33, Homo sapiens, UniProt Q9BYT3)

| Compound | observed | mode | technique | tested at | quantity | result |
| --- | --- | --- | --- | --- | --- | --- |
| CCc1ccccc1C(=O)Nc1n[nH]c2c(C)c(F)c(C3C(C#N)=C(C)N(C)C(C)=C3C#N)cc12 | cell-free assay | – | competition with immobilised ligand | 1 µM | remaining binding | 100% |
| Cc1cc(NC(=O)c2cccc3cc(-c4cccc5[nH]nc(N)c45)ccc23)ccc1F | enzyme activity | inhibitor | – | 0.1 µM | activity vs control | 126% |
| Cn1cncc1C1=CN(c2ncnc3[nH]cnc23)CCS1 | enzyme activity | inhibitor | radiometric | 2 µM | inhibition | 80.5% |
| O=C(Nc1cnn(-c2csc(C(=O)NC3COC3)c2)c1)Nc1ccccc1Cl | enzyme activity | inhibitor | – | 5 µM | remaining activity | 99.3% |
| Cn1cnc(Br)c1C1=CN(c2ncnc3[nH]cnc23)CCS1 | enzyme activity | inhibitor | radiometric | 2 µM | inhibition | 78.4% |
| Cc1ccc(Nc2nccc(N(C)c3ccc4c(C)n(C)nc4c3)n2)cc1S(N)(=O)=O | enzyme activity | inhibitor | – | 10 µM | inhibition | 34% |
| COc1cc(Cl)c(C(=O)N[C@@H](CN[C@H]2CC[C@@H](N)CC2)Cc2ccc(C#N)cc2)cc1-c1ccc(CN[C@H](C)c2ccc(C)cc2)o1 | enzyme activity | inhibitor | – | 1 µM | remaining activity | 99% |
| Cn1nc(C(=O)NCc2ccc(C(=O)O)cc2)cc1-c1ccc2[nH]ccc2c1 | cell-free assay | – | competition with immobilised ligand | 0.1 µM | remaining binding | 87% |
| CC(C)c1ccc(NC(=O)c2cccs2)c(-c2nc3ccccc3[nH]c2=O)c1 | enzyme activity | inhibitor | – | 1 µM | activity vs control | 39% |
| Cc1ncc([N+](=O)[O-])n1C(=NO)c1ccccc1C(F)(F)F | enzyme activity | inhibitor | – | 10 µM | inhibition | 11.4% |
| Cc1cc(NC(=O)c2cccc(S(F)(F)(F)(F)F)c2)cc(-n2ccn3nc(-c4cccnc4)cc23)c1 | cell-free assay | – | competition with immobilised ligand | 1 µM | remaining binding | 87.8% |
| O=C(Nc1cnn(-c2csc(C(=O)NC3COC3)c2)c1)Nc1c(F)cccc1Cl | enzyme activity | inhibitor | – | 5 µM | remaining activity | 81.8% |
| CCN(CC)c1ccc(C2=NNC(=O)CC2C)cc1[N+](=O)[O-] (stereo not shown) | enzyme activity | inhibitor | – | 10 µM | remaining activity | 102% |
| CCCS(=O)(=O)Nc1ccc(F)c(C(=O)c2c[nH]c3ncc(-c4ccc(Cl)cc4)cc23)c1F | enzyme activity | inhibitor | – | 1 µM | inhibition | < 10% |
| COc1cc(Nc2cnc(C#N)c(O[C@H](C)CN(C)C)n2)ncc1-c1cnn(C)c1 | enzyme activity | inhibitor | radiometric | 10 µM | remaining activity | 16% |
| CCCCN(CCCC)C(=O)CN1C[C@H](c2cc(OC)c3c(c2)OCO3)[C@@H](C(=O)O)[C@@H]1CC(C)(C)CCC | cell-free assay | – | competition with immobilised ligand | 1 µM | remaining binding | 100% |
| Cc1cnc(NC2CCOCC2)nc1-n1cnc(C(=O)NC(CN)c2cc(F)cc(Cl)c2)c1 (stereo not shown) | enzyme activity | inhibitor | radiometric | 1 µM | remaining activity | 71% |
| FC(F)(F)Oc1cccc(-c2cnc3ccc(-c4ccncc4)nn23)c1 | enzyme activity | inhibitor | radiometric | 1 µM | activity vs control | 95% |
| Cc1nccc(COC(=O)N2C[C@@H]3[C@@H](CNC(=O)c4ccc5[nH]nnc5c4)[C@@H]3C2)n1 | cell-free assay | – | competition with immobilised ligand | 1 µM | remaining binding | 93% |
